Reference: ChEMBL document CHEMBL3994602, “Termisoflavones A-C, Isoflavonoid Glycosides from Termite-Associated Streptomyces sp. RB1” (2016)
Activity calls are given as the source filed them. The rule behind the calls is not given here.

Experiments:
[1] = test system: Escherichia coli; assay: Antibacterial activity against Escherichia coli DH10B by EUCAST method; type: functional; conditions: K-12 substr. DH10B
How it was run: (§1)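 Minimal inhibitory concentrations were determined by the EUCAST method, with streptomycin sulfate as the positive control.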

[2] = test system: Staphylococcus aureus; assay: Antibacterial activity against Staphylococcus aureus NCTC 8325-4 by EUCAST method; type: functional; how it was run: as §1
[3] = test system: Cryptococcus neoformans; assay: Antifungal activity against Cryptococcus neoformans H99 by CLSI M27-A3 broth microdilution method; type: functional; conditions: var grubii H99
How it was run: (§2)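 MICs were determined by broth microdilution following CLSI standard M27-A3, with fluconazole as the positive control.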

[4] = test system: LLC-PK1; assay: Renoprotective activity in pig LLC-PK1 cells assessed as inhibition of cisplatin-induced damage by measuring cell viability up to 100 uM preincubated for 24 hrs followed by addition of Ez-Cytox reagent and measured after 2 hrs relative to control; type: functional, Sus scrofa
How it was run: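 LLC-PK1 pig kidney epithelial cells were cultured in DMEM with 10% FBS, 1% penicillin/streptomycin and 4 mM L-glutamine at 37 °C, 5% CO2. Cells were seeded at 1 × 10^4 per well and allowed to adhere for 2 h. Test sample and/or 25 μM cisplatin were added and incubated for 24 h. Medium was replaced with serum-free medium plus Ez-Cytox for 2 h at 37 °C, then absorbance was read at 450 nm. N-acetyl cysteine was the positive control.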

[5] = test system: Candida albicans; assay: Antifungal activity against Candida albicans SC5314 by CLSI M27-A3 broth microdilution method; type: functional; how it was run: as §2

SMILES | MIC [1] | MIC [2] | MIC [3] | MIC [5] | Activity [4] | Activity ([4]; Sus scrofa)
C[C@@H]1O[C@@H](Oc2ccc(-c3coc4cc(O[C@@H]5O[C@@H](C)[C@H](O)[C@@H](O)[C@H]5O)ccc4c3=O)cc2)[C@H](O)[C@H](O)[C@H]1O | > 100 µg/mL | > 100 µg/mL | > 100 µg/mL | > 100 µg/mL |  | Active
CO[C@@H]1[C@@H](O)[C@H](C)O[C@@H](Oc2ccc(-c3coc4cc(O[C@@H]5O[C@@H](C)[C@H](O)[C@@H](OC)[C@H]5O)ccc4c3=O)cc2)[C@@H]1O | > 100 µg/mL | > 100 µg/mL | > 100 µg/mL | > 100 µg/mL |  | Active
C[C@@H]1O[C@@H](Oc2ccc(-c3coc4cc(O[C@@H]5O[C@@H](C)[C@H](O)[C@@H](O)[C@H]5O)cc(O)c4c3=O)cc2)[C@H](O)[C@H](O)[C@H]1O | > 100 µg/mL | > 100 µg/mL | > 100 µg/mL | > 100 µg/mL |  | Active
O=c1c(-c2ccc(O)cc2)coc2cc(O[C@@H]3O[C@H](CO)[C@@H](O)[C@H](O)[C@H]3O)cc(O)c12 [GENISTIN] | > 100 µg/mL | > 100 µg/mL | > 100 µg/mL | > 100 µg/mL |  | Active
CO[C@@H]1[C@@H](O)[C@H](C)O[C@@H](Oc2ccc(-c3coc4cc(O[C@@H]5O[C@@H](C)[C@H](O)[C@@H](O)[C@H]5O)cc(O)c4c3=O)cc2)[C@@H]1O | > 100 µg/mL | > 100 µg/mL | > 100 µg/mL | > 100 µg/mL |  | 
CO[C@@H]1[C@@H](O)[C@H](C)O[C@@H](Oc2ccc(-c3coc4cc(O[C@@H]5O[C@@H](C)[C@H](O)[C@@H](OC)[C@H]5O)cc(O)c4c3=O)cc2)[C@@H]1O | > 100 µg/mL | > 100 µg/mL | > 100 µg/mL | > 100 µg/mL |  | Active

More lines, main results first:

MIC [1] | MIC [2] | MIC [3] | MIC [5] | SMILES | Activity [4] | Activity ([4]; Sus scrofa)
> 100 µg/mL | > 100 µg/mL | > 100 µg/mL | > 100 µg/mL | O=c1c(-c2ccc(O)cc2)coc2cc(O[C@@H]3O[C@H](CO)[C@@H](O)[C@H](O)[C@H]3O)ccc12 [DAIDZIN] | >80% | 
> 100 µg/mL | > 100 µg/mL | > 100 µg/mL | > 100 µg/mL | O=c1c(-c2ccc(O)cc2)coc2cc(O)ccc12 [DAIDZEIN] |  | Active
> 100 µg/mL | > 100 µg/mL | > 100 µg/mL | > 100 µg/mL | COc1cc2c(=O)c(-c3ccc(O)cc3)coc2cc1O[C@@H]1O[C@@H](C)[C@H](O)[C@@H](O)[C@H]1O |  | 
> 100 µg/mL | > 100 µg/mL | > 100 µg/mL | > 100 µg/mL | C[C@@H]1O[C@@H](Oc2cc(O)c3c(=O)c(-c4ccc(O)cc4)coc3c2)[C@H](O)[C@H](O)[C@H]1O |  | Active
> 100 µg/mL | > 100 µg/mL | > 100 µg/mL | > 100 µg/mL | C[C@@H]1O[C@@H](Oc2ccc3c(=O)c(-c4ccc(O)cc4)coc3c2)[C@H](O)[C@H](O)[C@H]1O | >80% | 
